Measurements published in ChEMBL document CHEMBL1149310, “A screening library for peptide activated G-protein coupled receptors. 1. The test set” (J Med Chem, 2004).

The compounds below were run against Melanin-concentrating hormone receptor 1 (Rattus norvegicus, UniProt P97639) (assay: Binding affinity to rat MCH1 receptor).
Chain of Melanin-concentrating hormone receptor 1 (P97639 whole entry): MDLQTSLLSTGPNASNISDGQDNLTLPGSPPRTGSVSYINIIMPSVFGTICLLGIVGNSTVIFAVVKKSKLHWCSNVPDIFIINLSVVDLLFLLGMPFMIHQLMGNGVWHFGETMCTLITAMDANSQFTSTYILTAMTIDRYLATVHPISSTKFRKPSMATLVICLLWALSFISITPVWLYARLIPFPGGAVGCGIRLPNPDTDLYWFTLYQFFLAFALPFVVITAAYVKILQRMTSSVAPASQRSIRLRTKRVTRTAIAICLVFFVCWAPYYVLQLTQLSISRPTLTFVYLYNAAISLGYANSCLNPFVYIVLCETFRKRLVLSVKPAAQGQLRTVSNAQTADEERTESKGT
How it was run: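 Membranes from mammalian cells stably transfected with rat MCH1 receptor, prepared by nitrogen cavitation (900 psi, ice, 30 min) and differential centrifugation (800g, then 38 000g). Radioligand competition at equilibrium in 50 mM HEPES pH 7.0, 10 mM MgCl2, 2 mM EGTA. Hits were taken to 12-point dose-response curves to derive Ki. Bound and free were separated by filtration over PEI-treated GF-C filters and counted by scintillation.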
`O=C(Cc1csc2ccccc12)NC[C@@H]1CCCN1Cc1ccc(Cl)c(Cl)c1` showed a Ki of 6 µM. For `O=C(CCCc1ccccc1)NC[C@@H]1CCCN1CCc1ccccc1`, the Ki was > 10 µM. In the case of `O=C(CCc1ccccc1)NC1CCN(Cc2ccc(Cl)c(Cl)c2)C1` (centres undefined), the Ki is reported as > 10 µM. Compound `O=C(CCCc1ccccc1)NC[C@H]1CCCN1CCc1ccccc1` has a Ki of 3.1 µM. With `O=C(Cc1ccccc1)NC1CCN(CCc2ccccc2)C1` (centres undefined) the Ki was > 10 µM. Work on `O=C(Cc1ccccc1)NC1CCN(Cc2ccc(Cl)c(Cl)c2)C1` (centres undefined) yielded a Ki of 0.98 µM. `O=C(Cc1ccc(Oc2ccccc2)cc1)NC1CCN(Cc2ccc(Cl)c(Cl)c2)C1` (centres undefined) showed a Ki of 0.51 µM. `Clc1ccc(-c2ccc(CNC3CCN(CC(c4ccccc4)c4ccccc4)C3)o2)cc1` (centres undefined) showed a Ki of 1.7 µM. `CC(CCN1CCC(NCc2ccc(-c3ccc(Cl)cc3)o2)C1)CC(C)(C)C` (centres undefined) was tested, and the Ki was 5 µM. In the case of `O=C(Cc1csc2ccccc12)NC[C@H]1CCCN1Cc1ccc(Cl)c(Cl)c1`, the Ki is reported as 9.8 µM. With `O=C(Cc1ccccc1)NC1CCN(Cc2ccccc2)C1` (centres undefined) the Ki was > 10 µM. `O=C(Cc1csc2ccccc12)NC1CCN(Cc2ccc(Cl)c(Cl)c2)C1` (centres undefined) showed a Ki of 0.36 µM. For `O=C(Cc1ccc2c(c1)OCO2)NC1CCN(Cc2ccc(Cl)c(Cl)c2)C1` (centres undefined), the Ki was 0.63 µM. `COCC1=C(C(=O)OC)[C@H](c2ccc(F)c(F)c2)N(C(=O)NCCCN2CCC(c3cccc(NC(C)=O)c3)CC2)C(=O)N1` [SNAP-7941] gave a Ki of 0.002 µM.
